# Most compounds without a hit are left out; they make up all but 3.7% or so of the library.
# Dynein transport = dynein cargo transport inhibition. 3617.4 mouse cells, GR-EGFP nuclear translocation imaging; test concentration mostly 20 µM; stimulated with dexamethasone, 1 µM; stronger effect = lower value. z-score, hits read low. 0.47% of 220,000 active. AID 1381;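 active = plate z-score of nuclear minus cytoplasmic receptor signal below a set negative limit, without overly bright fluorescence or cell loss, cut at about -3.5 in these data, passing the limit was not always enough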;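 note: z-score of nuclear minus cytoplasmic ring GR-EGFP intensity difference per well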
#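 Buffer or medium: tetracycline-free induction medium containing charcoal-stripped FBS / Reagent: dexamethasone agonist, 1.0 µM final, for 30 min / Technique: automated 10x imaging of fixed Hoechst-stained cells / Times: induction 48 h, compound 1 h, agonist 30 min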
# UPR CHOP act = activators of apoptotic arm of unfolded protein response (CHOP) | CHO-CHOP luciferase reporter, UPR activation, luminescence; percent of tunicamycin response over DMSO baseline | activation, % at 10 µM | AID 449763 | 0.34% of 330,000 active;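 active = at 10 µM dose, activation of 40% or more, normalized to positive control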;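 note: 100% = tunicamycin at 10 µg/mL and 0% = DMSO alone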
#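 measured by = luciferase luminescence | assay system = CHO-CHOP cells, stable luciferase reporter of PERK-eIF2a-CHOP signalling | amount = 500 reporter cells seeded per well | timing = 6 h compound exposure at 37 °C after overnight seeding | controls = positive tunicamycin 10 µg/mL, negative DMSO alone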
# Mdm2 MdmX PPI = disrupts the human Mdm2-MdmX interaction. 3% of 330,000 active. O15151+Q00987. SaOS-2 split-luciferase Mdm2/MdmX complementation, luminescence. inhibition, % at 8 µM. AID 485346;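 active = inhibition of at least 50% at 8 µM in the primary screen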
# Target sequence (O15151 whole entry, looked up): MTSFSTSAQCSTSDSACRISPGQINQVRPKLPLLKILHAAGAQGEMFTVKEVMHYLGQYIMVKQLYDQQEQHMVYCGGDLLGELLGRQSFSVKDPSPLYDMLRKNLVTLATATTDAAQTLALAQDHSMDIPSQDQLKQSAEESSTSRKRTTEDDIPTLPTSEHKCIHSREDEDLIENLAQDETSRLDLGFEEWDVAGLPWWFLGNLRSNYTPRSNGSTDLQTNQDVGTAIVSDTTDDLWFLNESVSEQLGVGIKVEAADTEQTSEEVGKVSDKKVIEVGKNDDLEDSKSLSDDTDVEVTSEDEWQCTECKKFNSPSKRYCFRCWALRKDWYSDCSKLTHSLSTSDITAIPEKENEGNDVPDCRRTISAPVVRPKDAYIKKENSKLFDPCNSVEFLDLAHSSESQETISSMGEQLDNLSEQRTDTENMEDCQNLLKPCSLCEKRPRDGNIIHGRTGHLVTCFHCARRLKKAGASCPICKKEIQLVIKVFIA
# Target sequence (Q00987 whole entry, looked up): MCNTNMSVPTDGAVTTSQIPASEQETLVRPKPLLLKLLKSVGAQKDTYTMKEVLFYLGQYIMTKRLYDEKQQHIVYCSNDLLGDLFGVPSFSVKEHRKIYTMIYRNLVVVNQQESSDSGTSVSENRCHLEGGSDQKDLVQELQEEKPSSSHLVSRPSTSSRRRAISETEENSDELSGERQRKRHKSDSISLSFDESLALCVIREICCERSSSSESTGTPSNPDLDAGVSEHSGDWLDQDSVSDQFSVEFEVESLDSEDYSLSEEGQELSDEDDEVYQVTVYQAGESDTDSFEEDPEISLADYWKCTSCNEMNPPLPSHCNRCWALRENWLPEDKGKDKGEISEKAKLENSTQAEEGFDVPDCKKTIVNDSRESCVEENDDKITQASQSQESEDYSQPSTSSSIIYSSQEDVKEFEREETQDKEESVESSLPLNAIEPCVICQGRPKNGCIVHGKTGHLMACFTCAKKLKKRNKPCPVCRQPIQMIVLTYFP
# Mdm2 ligase inh = Mdm2 E3 ligase (human) inhibition | cell-based MDM2 ubiquitination luciferase reporter, 2 h; 0 = plate control, 100 = twice control, blank-subtracted | signal enhancement, % at 5 µM | 0.11% of 210,000 active;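 active = signal enhancement of 30% or more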;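 note: luminescence tracks abundance of the self-degrading MDM2-luciferase fusion protein; higher signal means inhibition of MDM2 E3 ligase activity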
#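 Buffer or medium: Cells held in DMEM | Assay system: Stable mammalian line carrying autodegrading MDM2–luciferase fusion reporter | Quantity: 2000 cells/well | Times: 4 h settle plus 2 h compound, 37 °C | Doses: One concentration, 5 µM, with 0.2% DMSO | Technique: Luminescence with SteadyLite reagent, 15 min at room temperature | Benchmarks: Plate controls and plate blanks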
# B2AR ag = agonists of human beta-2 adrenergic receptor inducing internalization | P07550 | Am2.2-beta2AR cells, FAP receptor internalization, flow cytometry | response, % (concentration not given with the values) | 0.43% of 340,000 active;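 active = response above a set limit, near 3 SD of response in nonfluorescent compounds, cut at about 42% in these data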
# XBP1 UPR activ = activators of adaptive arm of unfolded protein response (XBP1) | CHO-XBP1 luciferase reporter, IRE1-XBP1 UPR activation, luminescence; percent of tunicamycin response, DMSO as zero | 0.33% of 330,000 active | activation, % at 20 µM;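 active = versus positive control, 20 µM dose yields 30% or more activation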;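 note: 100% = tunicamycin at 10 µg/mL and 0% = DMSO only wells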
#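 Signal: luciferase luminescence; Assay system: CHO-XBP1 luciferase reporter cells; Amount: one thousand reporter cells per well; Dosing: 20 µM single concentration, DMSO 1%; Benchmarks: high control tunicamycin 10 µg/mL final, low control DMSO vehicle only; Schedule: 6 h compound exposure at 37 °C, 5% CO2; Evaluation: percent activation relative to tunicamycin reference.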
# Mdm2-MdmX conf = human Mdm2/MdmX binding inhibition, confirmed | shares compounds with Mdm2 MdmX PPI | luminescent assay | inhibition, % at 8 µM | 55% of 10,000 active; in the data active = inhibition above about 40%
# Full FLuc ctr = inhibits full-length luciferase, flagging false Mdm2/MdmX hits. shares compounds with Mdm2 MdmX PPI. SaOS-2 full-length luciferase counterscreen, luminescence. inhibition, % at 8 µM. 77% of 6,200 active;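 active = mean inhibition at 8 µM reaching about 37%, which flags the compound as non-specific, limit read from the data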;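 note: p53-null SaOS-2 cells with luciferase driven by a doxycycline-inducible promoter; compound on cells about two nights before reading with doxycycline added after day one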
# * marks the source's active call; other numbers are inactive results; · = no result shown.
SMILES,Dynein transport,UPR CHOP act,Mdm2 MdmX PPI,Mdm2 ligase inh,B2AR ag,XBP1 UPR activ,Mdm2-MdmX conf,Full FLuc ctr
CSCCC(NC(=O)c1ccco1)C(=O)NCC1CCCO1 (stereo unspecified),·,0,17,·,-1,0,·,·
COc1ccc(C(=O)OCC2CC(c3ccccc3)=NO2)cc1OC (stereo unspecified),-1.2,-1,-35,-2,1,-2,·,·
N#CCCCCN1CCCC1,0.54,·,·,-11,3,·,·,·
COc1ccc2cc(C(=O)N3CCCCCC3)sc(=O)c2c1OC,-0.13,2,-12,-15,0,0,·,·
Cc1cnc(NC(=O)/C=C/c2ccc(Br)o2)s1,-0.84,6,75*,-11,1,1,0,·
COc1ccc(C(=O)C2CCCN(C(=O)c3cccc(N(C)C)c3)C2)cc1OC (stereo unspecified),·,7,-2,·,8,-3,·,·
O=C(Cc1ccccc1[N+](=O)[O-])c1ccc2c(c1)OCO2,·,·,·,·,-1,·,·,·
COc1ccc2cc3c(N)nn(C(=O)c4cccc(F)c4)c3nc2c1,0.98,0,71*,-8,11,3,81*,43*
CC1CCC(C(C)C)C(OC(=O)Cn2c(-c3ccccc3)[n+](C)c3ccccc32)C1 (stereo unspecified),-0.2,17,93*,-34,6,19,94*,38*
Cc1c(Nc2cc(Cl)c3nonc3c2[N+](=O)[O-])c(=O)n(-c2ccccc2)n1C,-6*,-10,99*,13,89*,-9,98*,57*
COc1ccc(/C=N/NC(=O)c2nc(-c3ccccc3)cc(-c3ccccc3)n2)cc1OC,-0.3,13,72*,-27,10,8,71*,86*
CN(C)c1ccc(/C=C/c2c([N+](=O)[O-])c(=O)n(C)c(=O)n2C)cc1,·,1,-11,·,2,-3,·,·
COCCN(C(=O)COC(=O)/C=C/c1ccc2c(c1)OCO2)c1c(N)n(Cc2ccccc2)c(=O)[nH]c1=O,·,0,1,·,5,0,·,·
C[C@@H](NC(=O)c1[nH]cnc1C(=O)Nc1ccc(Cl)cc1)c1ccccc1,·,3,60*,·,7,-2,45*,62*
COc1ccc(C(CCNC(C)c2ccccc2)C(C)C)cc1 (stereo unspecified),-0.035,-2,55*,0,-1,1,30,·
Nc1ccccc1NC(=O)c1ccccc1,0.085,1,10,-11,11,4,·,·
COc1ccccc1N(Cc1ccccc1)S(=O)(=O)c1cccc(C(=O)Nc2ccc(C)cn2)c1,·,2,55*,·,11,-1,37,·
COc1cccc(CC(=O)n2nc(N)c3cc4ccc(OC)cc4nc32)c1,-0.79,1,64*,-7,-2,0,-8,·
NNC(=O)c1cc(-c2cccs2)nc2ccccc12,0.11,4,-10,-13,-18,0,·,·
COc1nc(/C=C/N(C)C)c([N+](=O)[O-])c(OC)n1,0.71,1,52*,-25,0,0,22,·
CCOC(=S)SCC(=O)Nc1nc(-c2ccccc2)cs1,-0.15,3,60*,-17,16,4,57*,100*
O=C(NCCN1CCOCC1)C(=O)NCC1OCCCN1S(=O)(=O)c1cc(F)ccc1F (stereo unspecified),·,-2,17,·,3,1,·,·
N#Cc1ncc(-c2ccc3c(c2)OCCOCCOCCOCCOCCO3)nc1C#N,-0.36,-4,71*,-34,3,-3,61*,11

# Screens from PubChem BioAssay.
